Measured values from ChEMBL document CHEMBL4229335 (Eur J Med Chem, 2018).
The source made the active and inactive calls. The rule behind the calls is not given here.

Key:
HL-60 = test: Antiproliferative activity against human HL60 cells after 72 hrs by MTT assay; assay type: functional, cell-based; conditions: HL-60, 72 h
Procedure, shortened: (§1)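 MTT assay with 72 h exposure to graded concentrations in triplicate. MTT solution then DMSO were added, followed by 10 min at room temperature, with absorbance read at 490 nm. IC50 is reported as the mean of three independent experiments. 5-FU served as positive control.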

PC-3 = test: Antiproliferative activity against human PC3 cells after 72 hrs by MTT assay; assay type: functional, cell-based; conditions: PC-3, 72 h; procedure, shortened: as §1
Bel-7402 [1] = test: Antiproliferative activity against human Bel7402 cells after 72 hrs by MTT assay; assay type: functional, cell-based; conditions: Bel-7402, 72 h; procedure, shortened: as §1
Bel7402/5-FU = test: Antiproliferative activity against human Bel7402/5-FU cells after 72 hrs by MTT assay; assay type: functional, cell-based; procedure, shortened: as §1
L02 = test: Antiproliferative activity against human LO2 cells after 72 hrs by MTT assay; assay type: cell-based; conditions: L02, 72 h; procedure, shortened: as §1
[2] = Selectivity index, ratio of IC50 for human LO2 cells to IC50 for human Bel7402 cells; assay type: toxicity; conditions: LO2 cells versus Bel7402 cells, read-out: Ratio IC50
Procedure, shortened: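 SI was calculated as IC50 in L-02 normal liver cells divided by IC50 in Bel-7402 cells, both from the 72 h MTT assay.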

Bel-7402 [3] = test: Cell cycle arrest in human Bel7402 cells assessed as accumulation of cells at G1 phase at 0.4 uM after 48 hrs by propidium iodide staining-based flow cytometric analysis (reference value: 63.55%); assay type: functional
Procedure, shortened: (§2)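 Bel-7402 cells were seeded in 6-well plates and grown 24 h at 37 °C. Compound in DMSO was added in triplicate, with DMSO-only controls, for 48 h. Cells were then centrifuged, fixed in 70% ethanol at 4 °C and stained with propidium iodide. DNA content was measured by flow cytometry to give cell-cycle phase distribution.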

Bel-7402 [4] = test: Cell cycle arrest in human Bel7402 cells assessed as accumulation of cells at G2 phase at 0.4 uM after 48 hrs by propidium iodide staining-based flow cytometric analysis (reference value: 23.53%); assay type: functional; procedure, shortened: as §2
Bel-7402 [5] = test: Cell cycle arrest in human Bel7402 cells assessed as accumulation of cells at S phase at 0.4 uM after 48 hrs by propidium iodide staining-based flow cytometric analysis (reference value: 12.92%); assay type: functional; procedure, shortened: as §2
Bel-7402 [6] = test: Cell cycle arrest in human Bel7402 cells assessed as G2/G1 phase ratio level at 0.4 uM after 48 hrs by propidium iodide staining-based flow cytometric analysis (reference value: 1.82%); assay type: functional; procedure, shortened: as §2
Bel-7402 [7] = test: Cell cycle arrest in human Bel7402 cells assessed as accumulation of cells at G1 phase at 0.8 uM after 48 hrs by propidium iodide staining-based flow cytometric analysis (reference value: 63.55%); assay type: functional; procedure, shortened: as §2
Bel-7402 [8] = test: Cell cycle arrest in human Bel7402 cells assessed as accumulation of cells at G2 phase at 0.8 uM after 48 hrs by propidium iodide staining-based flow cytometric analysis (reference value: 23.53%); assay type: functional; procedure, shortened: as §2
Bel-7402 [9] = test: Cell cycle arrest in human Bel7402 cells assessed as accumulation of cells at S phase at 0.8 uM after 48 hrs by propidium iodide staining-based flow cytometric analysis (reference value: 12.92%); assay type: functional; procedure, shortened: as §2
Bel-7402 [10] = test: Cell cycle arrest in human Bel7402 cells assessed as G2/G1 phase ratio level at 0.8 uM after 48 hrs by propidium iodide staining-based flow cytometric analysis (reference value: 1.82%); assay type: functional; procedure, shortened: as §2
Bel-7402 [11] = test: Cell cycle arrest in human Bel7402 cells assessed as accumulation of cells at G1 phase at 1.2 uM after 48 hrs by propidium iodide staining-based flow cytometric analysis (reference value: 63.55%); assay type: functional; procedure, shortened: as §2
Bel-7402 [12] = test: Cell cycle arrest in human Bel7402 cells assessed as accumulation of cells at G2 phase at 1.2 uM after 48 hrs by propidium iodide staining-based flow cytometric analysis (reference value: 23.53%); assay type: functional; procedure, shortened: as §2
Bel-7402 [13] = test: Cell cycle arrest in human Bel7402 cells assessed as accumulation of cells at S phase at 1.2 uM after 48 hrs by propidium iodide staining-based flow cytometric analysis (reference value: 12.92%); assay type: functional; procedure, shortened: as §2
Bel-7402 [14] = test: Cell cycle arrest in human Bel7402 cells assessed as G2/G1 phase ratio level at 1.2 uM after 48 hrs by propidium iodide staining-based flow cytometric analysis (reference value: 1.82%); assay type: functional; procedure, shortened: as §2
Bel-7402 [15] = test: Induction of apoptosis in human Bel7402 cells assessed as chromatin condensation at 0.4 to 1.2 uM after 48 hrs by Hoechst […] staining-based fluorescent microscopic analysis; assay type: functional, cell-based
Procedure, shortened: (§3)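 Bel-7402 cells were seeded in 6-well plates in 2 mL medium and grown 24 h. Compound was then added for 48 h, with a vehicle control. Nuclei were stained with Hoechst 33258 and examined by fluorescence microscopy for chromatin condensation and nuclear disintegration.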

Bel-7402 [16] = test: Induction of apoptosis in human Bel7402 cells assessed as nuclear disintegration at 0.4 to 1.2 uM after 48 hrs by Hoechst […] staining-based fluorescent microscopic analysis; assay type: functional, cell-based; procedure, shortened: as §3
Bel-7402 [17] = test: Induction of apoptosis in human Bel7402 cells assessed as early apoptotic cells at 0.4 uM after 24 hrs by Annexin V-FITC/propidium iodide staining-based flow cytometric analysis (reference value: 1.07%); assay type: functional
Bel-7402 [18] = test: Induction of apoptosis in human Bel7402 cells assessed as late apoptotic cells at 0.4 uM after 24 hrs by Annexin V-FITC/propidium iodide staining-based flow cytometric analysis (reference value: 0.96%); assay type: functional
Bel-7402 [19] = test: Induction of apoptosis in human Bel7402 cells assessed as necrotic cells at 0.4 uM after 24 hrs by Annexin V-FITC/propidium iodide staining-based flow cytometric analysis (reference value: 11.96%); assay type: functional
Bel-7402 [20] = test: Induction of apoptosis in human Bel7402 cells assessed as early apoptotic cells at 0.8 uM after 24 hrs by Annexin V-FITC/propidium iodide staining-based flow cytometric analysis (reference value: 1.07%); assay type: functional
Bel-7402 [21] = test: Induction of apoptosis in human Bel7402 cells assessed as late apoptotic cells at 0.8 uM after 24 hrs by Annexin V-FITC/propidium iodide staining-based flow cytometric analysis (reference value: 0.96%); assay type: functional
Bel-7402 [22] = test: Induction of apoptosis in human Bel7402 cells assessed as necrotic cells at 0.8 uM after 24 hrs by Annexin V-FITC/propidium iodide staining-based flow cytometric analysis (reference value: 11.96%); assay type: functional
Bel-7402 [23] = test: Induction of apoptosis in human Bel7402 cells assessed as early apoptotic cells at 1.2 uM after 24 hrs by Annexin V-FITC/propidium iodide staining-based flow cytometric analysis (reference value: 1.07%); assay type: functional
Bel-7402 [24] = test: Induction of apoptosis in human Bel7402 cells assessed as late apoptotic cells at 1.2 uM after 24 hrs by Annexin V-FITC/propidium iodide staining-based flow cytometric analysis (reference value: 0.96%); assay type: functional
Bel-7402 [25] = test: Induction of apoptosis in human Bel7402 cells assessed as necrotic cells at 1.2 uM after 24 hrs by Annexin V-FITC/propidium iodide staining-based flow cytometric analysis (reference value: 11.96%); assay type: functional
Bel-7402 [26] = test: Induction of apoptosis in human Bel7402 cells after 24 hrs by Annexin V-FITC/propidium iodide staining-based flow cytometric analysis; assay type: functional, cell-based
Bel-7402 [27] = test: Induction of mitochondrial membrane potential loss in human Bel7402 cells at 0.4 uM after 48 hrs by JC-1 dye-based flow cytometric analysis (reference value: 7.20%); assay type: functional
Procedure, shortened: (§4)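 Bel-7402 cells were exposed in triplicate for 48 h to compound or vehicle. Cells were washed with PBS and stained with JC-1 in the dark. The fraction of cells with collapsed versus intact mitochondrial membrane potential was counted by flow cytometry.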

Bel-7402 [28] = test: Induction of mitochondrial membrane potential loss in human Bel7402 cells at 0.8 uM after 48 hrs by JC-1 dye-based flow cytometric analysis (reference value: 7.20%); assay type: functional; procedure, shortened: as §4
Bel-7402 [29] = test: Induction of mitochondrial membrane potential loss in human Bel7402 cells at 1.2 uM after 48 hrs by JC-1 dye-based flow cytometric analysis (reference value: 7.20%); assay type: functional; procedure, shortened: as §4
Bel-7402 [30] = test: Induction of mitochondrial membrane potential in human Bel7402 cells after 48 hrs by JC-1 dye-based flow cytometric analysis; assay type: functional, cell-based; procedure, shortened: as §4
Bel-7402 [31] = test: Induction of apoptosis in human Bel7402 cells assessed as upregulation of Bax expression after 48 hrs by Western blot analysis; assay type: functional, cell-based
Procedure, shortened: (§5)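 Bel-7402 cells were treated in triplicate for 48 h at 0, 0.4, 0.8 and 1.2 µM. Protein content of lysates was determined, then lysates were run on 10% SDS-PAGE and transferred to nitrocellulose. Membranes were blocked with 5% fat-free milk, probed with monoclonal antibodies and detected by ECL chemiluminescence.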

Bel-7402 [32] = test: Induction of apoptosis in human Bel7402 cells assessed as upregulation of caspase3 expression after 48 hrs by Western blot analysis; assay type: functional, cell-based; procedure, shortened: as §5
Bel-7402 [33] = test: Induction of apoptosis in human Bel7402 cells assessed as upregulation of caspase9 expression after 48 hrs by Western blot analysis; assay type: functional, cell-based; procedure, shortened: as §5
Bel-7402 [34] = test: Induction of apoptosis in human Bel7402 cells assessed as upregulation of cytochrome C expression after 48 hrs by Western blot analysis; assay type: functional, cell-based; procedure, shortened: as §5
Bel-7402 [35] = test: Induction of apoptosis in human Bel7402 cells assessed as upregulation of p53 expression after 48 hrs by Western blot analysis; assay type: functional, cell-based; procedure, shortened: as §5
Bel-7402 [36] = test: Induction of apoptosis in human Bel7402 cells assessed as downregulation of Bcl2 expression after 48 hrs by Western blot analysis; assay type: functional, cell-based; procedure, shortened: as §5

`C=C1C(=O)[C@@]23C(=O)O[C@H]4CCC(C)(C)[C@H]5[C@H](O)OC[C@@]45[C@@H]2CC[C@@H]1[C@H]3O` showed an IC50 (HL-60) of 28.1 µM, an IC50 (PC-3) of 30.6 µM and an IC50 (Bel-7402 [1]) of 32.1 µM. For the same compound, the IC50 (Bel7402/5-FU) was 44.3 µM, the IC50 (L02) was 27.1 µM and the selectivity ratio [2] was 0.8.

For `C=C1C(=O)[C@@]23C(=O)O[C@H]4CCC(C)(C)[C@H]5C(=O)OC[C@@]45[C@@H]2CC[C@@H]1[C@H]3OC(=O)c1ccc(N(CCCl)CCCl)cc1`, the IC50 (HL-60) was 5.57 µM, the IC50 (PC-3) was 7.03 µM and the IC50 (Bel-7402 [1]) was 1.6 µM. It also gave an IC50 (Bel7402/5-FU) of 2.9 µM, an IC50 (L02) of 62.8 µM and a selectivity ratio [2] of 39.3.

With `C=C1C(=O)[C@@]23C(=O)O[C@H]4CCC(C)(C)[C@H]5[C@H](O)OC[C@@]45[C@@H]2CC[C@@H]1[C@H]3OC(=O)c1ccc(N(CCCl)CCCl)cc1` the IC50 (HL-60) was 7.83 µM, the IC50 (PC-3) was 3.97 µM and the IC50 (Bel-7402 [1]) was 0.77 µM. The IC50 (Bel7402/5-FU) was 2.07 µM, the IC50 (L02) was greater than 100 µM and the selectivity ratio [2] was greater than 130. The Activity (Bel-7402 [3]) was 66.71%, the Activity (Bel-7402 [4]) was 18.15% and the Activity (Bel-7402 [5]) was 15.15%. For the same compound, the Ratio (Bel-7402 [6]) was 1.84, the Activity (Bel-7402 [7]) was 69.71% and the Activity (Bel-7402 [8]) was 15.87%. The Activity (Bel-7402 [9]) was 14.42%, the Ratio (Bel-7402 [10]) was 1.85 and the Activity (Bel-7402 [11]) was 72.09%. For the same compound, the Activity (Bel-7402 [12]) was 13.33%, the Activity (Bel-7402 [13]) was 14.59% and the Ratio (Bel-7402 [14]) was 1.84. For the same compound, the Activity (Bel-7402 [15]) was “Active”, the Activity (Bel-7402 [16]) was “Active” and the Activity (Bel-7402 [17]) was 11.8%. The Activity (Bel-7402 [18]) was 7.07%, the Activity (Bel-7402 [19]) was 8.38% and the Activity (Bel-7402 [20]) was 24.22%. The Activity (Bel-7402 [21]) was 11.31%, the Activity (Bel-7402 [22]) was 4.23% and the Activity (Bel-7402 [23]) was 41.53%. The Activity (Bel-7402 [24]) was 19.39%, the Activity (Bel-7402 [25]) was 4.33% and the Activity (Bel-7402 [26]) was “Dose-dependent effect”. The Activity (Bel-7402 [27]) was 14.38%, the Activity (Bel-7402 [28]) was 20.93% and the Activity (Bel-7402 [29]) was 40%. The Activity (Bel-7402 [30]) was “Dose-dependent effect”, the Activity (Bel-7402 [31]) was “Dose-dependent effect” and the Activity (Bel-7402 [32]) was “Dose-dependent effect”. The Activity (Bel-7402 [33]) was “Dose-dependent effect”, the Activity (Bel-7402 [34]) was “Dose-dependent effect” and the Activity (Bel-7402 [35]) was “Dose-dependent effect”. The Activity (Bel-7402 [36]) was “Dose-dependent effect”.
